From ChEMBL document CHEMBL3860061, “A Novel Parkinson's Disease Drug Candidate with Potent Anti-neuroinflammatory Effects through the Src Signaling Pathway” (J Med Chem, 2016) come the findings set out here.

The source made the active and inactive calls. The calls are words filed in the database; no cut-off is given here.

The test system of series [1] is Mus musculus. Put plainly: In vivo inhibition of Src in MPTP/probenecid-induced chronic C57/BL mouse Parkinson's disease model assessed as effect on Akt expression level in midbrain at 5 to 20 mg/kg dosed once daily for 7 weeks post 10 doses of MPTP/probenecid for 5 weeks by iTRAQ-labelled 2D-LC/MS/MS analysis. The class given is functional, organism-based.
In series [2] the test system is Mus musculus. Put plainly: Antineuro-inflammatrory activity in MPTP-induced subacute C57/BL mouse Parkinson's disease model assessed as decrease in TNF-alpha levels in midbrain at 10 to 20 mg/kg […] dosed 30 mins prior to each MPTP injection for 5 days and administered continuously for 7 days post last MPTP dose measured on day 12 post last dose by ELISA. The series is classed as functional, organism-based. On the technique in general: In an ELISA, binding on a coated surface is turned into a signal by an enzyme label.

Series [3] relates to Mus musculus. Put plainly: Effect on ARHGAP21 protein expression level in midbrain of MPTP/probenecid-induced chronic C57/BL mouse Parkinson's disease model at 5 to 20 mg/kg dosed once daily for 7 weeks post 10 doses of MPTP/probenecid for 5 weeks by iTRAQ-labelled 2D-LC/MS/MS analysis. The series is classed as functional, organism-based.
The subject of series [4] is Mus musculus. Put plainly: Antineuro-inflammatrory activity in MPTP/probenecid-induced chronic C57/BL mouse Parkinson's disease model assessed as decrease in TNF-alpha level in midbrain at 10 to 20 mg/kg dosed once daily for 7 weeks post 10 doses of MPTP/probenecid for 5 weeks measured after last MPTP/probenecid dose by ELISA. The series is classed as functional, organism-based. In a few lines: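 Male C57/BL mice (22–25 g) received 10 doses of MPTP hydrochloride (25 mg/kg in saline, s.c.) plus probenecid (250 mg/kg in DMSO, i.p.) over 5 weeks. Only mice failing the rotarod afterwards were randomised to agent (5, 10, 20 mg/kg) or L-DOPA 20 mg/kg in 0.5% CMC-Na, once daily for 7 weeks. Midbrain lysate in non-denaturing buffer with protease inhibitor; IL-1β or TNF-α by ELISA, n = 6.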

Series [5] has as its system Mus musculus. Put plainly: Neuroprotective activity in MPTP/probenecid-induced chronic C57/BL mouse Parkinson's disease model assessed as reversal of decline of TH-positive neuron levels in substantia nigra at 10 to 20 mg/kg dosed once daily for 7 weeks post 10 doses of MPTP/probenecid for 5 weeks measured after last MPTP/probenecid dose by 3,3'-diaminobenzidine staining based light microscopic analysis. The class given is functional, organism-based. In outline:
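Male C57/BL mice (22–25 g) received 10 doses of MPTP hydrochloride (25 mg/kg in saline, s.c.) plus probenecid (250 mg/kg in DMSO, i.p.) over 5 weeks. Only mice showing rotarod dysfunction afterwards were used, randomized, and dosed daily for 7 weeks with test agent in 0.5% CMC-Na. Fixed brains were cut at 40 µm; nigral coronal sections were stained with anti-TH, developed with DAB/peroxide, and positive cells counted blind.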

In series [6] the target is Proto-oncogene tyrosine-protein kinase Src (Rattus norvegicus) (UniProt Q9WUD9). The series is described as follows: Inhibition of Src in Sprague-Dawley rat primary mixed mesecephalic neuron/glial cells assessed as suppression of LPS-induced IL-1beta expression at 10 uM preincubated for 1 hr followed by LPS challenge measured after 5 hrs by ELISA. In a few lines: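 Mixed mesencephalic neuron/glia cultures from E14 Sprague-Dawley rats, used at 7 days. Agent at 10 µM added 1 h before LPS 100 ng/mL; IL-1β and TNF-α in medium measured by ELISA after 5 h, n = 6.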
Chain of Proto-oncogene tyrosine-protein kinase Src (Rattus norvegicus) (Q9WUD9 2-536 limits assumed): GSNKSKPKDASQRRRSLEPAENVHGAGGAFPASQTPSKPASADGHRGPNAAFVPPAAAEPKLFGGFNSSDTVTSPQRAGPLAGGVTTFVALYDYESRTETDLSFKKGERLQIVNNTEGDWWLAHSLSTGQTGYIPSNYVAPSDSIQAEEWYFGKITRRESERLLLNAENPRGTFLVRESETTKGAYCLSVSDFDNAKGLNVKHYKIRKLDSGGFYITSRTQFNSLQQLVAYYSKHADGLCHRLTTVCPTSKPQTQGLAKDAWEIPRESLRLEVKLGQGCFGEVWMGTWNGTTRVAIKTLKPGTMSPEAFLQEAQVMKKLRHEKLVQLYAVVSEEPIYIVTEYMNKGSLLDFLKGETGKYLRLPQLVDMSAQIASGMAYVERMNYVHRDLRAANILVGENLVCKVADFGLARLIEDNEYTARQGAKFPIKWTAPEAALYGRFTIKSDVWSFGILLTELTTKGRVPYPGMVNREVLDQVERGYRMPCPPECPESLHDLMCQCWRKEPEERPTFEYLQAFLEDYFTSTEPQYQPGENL

The test system of series [7] is Mus musculus. The series is described as follows: Effect on Src protein expression level in midbrain of MPTP/probenecid-induced chronic C57/BL mouse Parkinson's disease model at 5 to 20 mg/kg dosed once daily for 7 weeks post 10 doses of MPTP/probenecid for 5 weeks by iTRAQ-labelled 2D-LC/MS/MS analysis. The series is classed as functional, organism-based.
Series [8] concerns Mus musculus. The series is described as follows: Antineuro-inflammatrory activity in MPTP-induced subacute C57/BL mouse Parkinson's disease model assessed as decrease in IL-1beta levels in midbrain at 10 to 20 mg/kg […] dosed 30 mins prior to each MPTP injection for 5 days and administered continuously for 7 days post last MPTP dose measured on day 12 post last dose by ELISA. The series is classed as functional, organism-based. In a few lines: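 Male C57/BL mice (22–25 g) received MPTP hydrochloride 30 mg/kg i.p. daily for 5 days. Test agent (5, 10, 20 mg/kg) or L-DOPA 20 mg/kg, suspended in 0.5% CMC-Na, given 30 min before each MPTP injection, then continued for 7 more days. On day 12 the midbrain was homogenised in non-denaturing lysis buffer with protease inhibitor and IL-1β or TNF-α measured by ELISA, n = 6, mean ± SD.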

In series [9] the test system is Mus musculus. The series is described as follows: In vivo inhibition of Src in MPTP/probenecid-induced chronic C57/BL mouse Parkinson's disease model assessed as effect on PTEN expression level in midbrain at 5 to 20 mg/kg dosed once daily for 7 weeks post 10 doses of MPTP/probenecid for 5 weeks by iTRAQ-labelled 2D-LC/MS/MS analysis. The series is classed as functional, organism-based.

Series [10] has as its target Proto-oncogene tyrosine-protein kinase Src (Rattus norvegicus) (UniProt Q9WUD9). Put plainly: Inhibition of SRC in Sprague-Dawley rat primary mixed mesecephalic neuron/glial cells assessed as protection against LPS-induced dopaminergic neuro-toxicity by measuring TH expression at 10 uM preincubated for 1 hr followed by LPS challenge measured after 7 days by Western blot analysis. In outline: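 Mixed mesencephalic neuron/glia cultures from E14 Sprague-Dawley rats, used at 7 days. Agent at 10 µM added 1 h before LPS 100 ng/mL; TH measured by Western blot after 7 days, n = 4.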
(In general: A western blot detects proteins with antibodies after separation by electrophoresis.)

The target in series [11] is Voltage-gated inwardly rectifying potassium channel KCNH2 (Homo sapiens, UniProt Q12809). Put plainly: Inhibition of human ERG by whole cell voltage clamp assay. In outline:
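Whole-cell voltage clamp. Internal solution: KCl 130 mM, MgCl2 1 mM, EGTA 5 mM, ATP-Mg 5 mM, HEPES 10 mM, pH 7.2. Bath: NaCl 137, CaCl2 1.8, KCl 4, MgCl2 1, glucose 5, HEPES 10 mM, pH 7.4. From a holding potential of −70 mV, 2-s steps to 50 mV in 10 mV increments every 15 s; tail current recorded on a 2-s step from +50 to −40 mV.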

In series [12] the test system is Mus musculus. The series is described as follows: In vivo inhibition of Src in MPTP/probenecid-induced chronic C57/BL mouse Parkinson's disease model assessed as effect on NOS1 expression level in midbrain at 5 to 20 mg/kg dosed once daily for 7 weeks post 10 doses of MPTP/probenecid for 5 weeks by iTRAQ-labelled 2D-LC/MS/MS analysis. The class given is functional, organism-based.

Series [13] has as its system Mus musculus. Put plainly: Increase in dopamine level in striatum of MPTP/probenecid-induced chronic C57/BL mouse Parkinson's disease model at 10 to 20 mg/kg dosed once daily for 7 weeks post 10 doses of MPTP/probenecid for 5 weeks measured after last MPTP/probenecid dose by HPLC analysis. The class given is functional, organism-based. In a few lines: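 Chronic model: 10 doses of MPTP·HCl (25 mg/kg s.c.) with probenecid (250 mg/kg i.p.) over 5 weeks. Rotarod-impaired mice then dosed with agent (5–20 mg/kg) or L-DOPA 20 mg/kg daily for 7 weeks. Striatum extracted in 0.6 N perchloric acid with phosphate/citrate/EDTA buffer; dopamine by HPLC, n = 8.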

Series [14] deals with Mus musculus. The series is described as follows: Nephrotoxicity in ICR mouse at 250 to 1000 mg/kg administered through oral gavage for 14 consecutive days. The series is classed as toxicity, organism-based. As to conditions: in vivo. In a few lines: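 Mice dosed by oral gavage at 250, 500 and 1000 mg/kg for 14 consecutive days. General condition monitored throughout; liver and kidney clinical chemistry assessed.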

Chain of Voltage-gated inwardly rectifying potassium channel KCNH2 (Q12809 whole entry): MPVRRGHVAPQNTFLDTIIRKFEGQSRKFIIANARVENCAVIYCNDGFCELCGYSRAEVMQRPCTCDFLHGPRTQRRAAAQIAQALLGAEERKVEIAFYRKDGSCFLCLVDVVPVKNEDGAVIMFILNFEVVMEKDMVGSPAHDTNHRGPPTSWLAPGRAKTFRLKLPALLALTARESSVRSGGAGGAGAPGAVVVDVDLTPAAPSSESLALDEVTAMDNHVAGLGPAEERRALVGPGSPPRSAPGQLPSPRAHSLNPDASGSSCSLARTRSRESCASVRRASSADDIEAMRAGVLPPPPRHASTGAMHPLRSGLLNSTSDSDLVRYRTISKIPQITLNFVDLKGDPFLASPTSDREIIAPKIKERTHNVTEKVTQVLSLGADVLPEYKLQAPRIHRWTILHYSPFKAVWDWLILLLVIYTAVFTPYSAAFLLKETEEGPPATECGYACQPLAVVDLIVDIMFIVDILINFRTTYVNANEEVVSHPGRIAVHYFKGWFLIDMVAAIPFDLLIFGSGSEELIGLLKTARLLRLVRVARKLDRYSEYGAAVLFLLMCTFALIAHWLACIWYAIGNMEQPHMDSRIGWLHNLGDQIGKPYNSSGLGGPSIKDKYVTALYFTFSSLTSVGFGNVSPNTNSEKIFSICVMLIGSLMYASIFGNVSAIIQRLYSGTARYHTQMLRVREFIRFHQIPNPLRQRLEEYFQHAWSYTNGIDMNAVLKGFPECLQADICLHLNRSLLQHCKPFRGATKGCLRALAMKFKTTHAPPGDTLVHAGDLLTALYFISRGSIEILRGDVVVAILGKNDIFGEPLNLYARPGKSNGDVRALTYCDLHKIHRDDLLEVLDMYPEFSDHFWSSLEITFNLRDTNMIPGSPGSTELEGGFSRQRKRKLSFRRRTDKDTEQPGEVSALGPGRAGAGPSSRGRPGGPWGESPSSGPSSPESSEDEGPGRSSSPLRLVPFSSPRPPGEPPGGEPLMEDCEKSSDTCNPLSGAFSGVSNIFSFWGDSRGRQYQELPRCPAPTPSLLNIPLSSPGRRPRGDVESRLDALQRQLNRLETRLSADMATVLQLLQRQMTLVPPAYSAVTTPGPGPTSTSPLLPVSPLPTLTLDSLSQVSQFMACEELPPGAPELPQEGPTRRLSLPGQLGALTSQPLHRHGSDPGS

Regarding `COc1cc(OC)c(CN[C@@H](CO)C(=O)O)c(OC)c1`, the inhibition entry in [1], in series [6], in series [9], in series [10] and in series [12] was “Active” throughout. In addition, the outcome in [2], in series [3], in series [4], in [5], in series [7] and in series [8] was Active. For the same compound, the result in series [13] was Active. Moreover, the “inhibition (INH)” value in series [11] was “Active”. In [14], the Activity entry is on record as “Non-Toxic”.
